From ChEMBL document CHEMBL4609986 (Bioorg Med Chem, 2020)

How the values were obtained:
[1] = target: T1, Dual specificity tyrosine-phosphorylation-regulated kinase 1A (Homo sapiens, UniProt Q13627); assay: Inhibition of DYRK1A in human pancreatic islets assessed as induction of pancreatic beta-cells replication measured after 48 hrs by Hoechst 33342 staining based analysis
Method in brief: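 Human islets (85-95% purity) rested 12 h in low-glucose DMEM with 10% FBS and 20 nM exendin-4. Dispersed to single cells and plated on 804G-conditioned-matrix 384-well plates for 48 h. Treated 48 h, then fixed with 4% PFA. Stained with anti-insulin, anti-Ki-67 and 4 μM Hoechst 33342; Ki67+Insulin+/Insulin+ scored by high-content imaging against per-plate cutoffs.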

[2] = target: T1, Dual specificity tyrosine-phosphorylation-regulated kinase 1A; assay: Inhibition of human DYRK1A transfected in HEK293T cells co-transfected with Renilla plasmid, pGL3-NFAT and NFATc1 assessed as derepression of NFAT-dependent luciferase activity measured after 48 hrs by luciferase assay; type: cell-based, HEK-293T
Method in brief: (§1)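 HEK293T cells transfected with PEI using DYRK1A, Renilla plasmid, IL-2-based pGL3-NFAT firefly reporter and NFATc1. Next day the same transfected population was split into 96-well plates; 6 h later cells were treated for 48 h (11-point dose curve, n = 4), then lysed. EC50 from firefly/Renilla ratio, 4-parameter agonist fit. CC50 from loss of constitutive Renilla signal, 4-parameter inhibitor fit.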

[3] = (§2) Cytotoxicity against human HEK293T cells transfected with DYRK1A co-tranfected with Renilla plasmid, pGL3-NFAT and NFATc1 assessed as reduction in luciferase activity by measuring cell number; type: cell-based, HEK-293T; method in brief: as §1
Homo sapiens = organism: Homo sapiens; assay: Selectivity index, ratio of CC50 for human HEK293T cells transfected with DYRK1A co-tranfected with Renilla plasmid, pGL3-NFAT and NFATc1 assessed as reduction in luciferase activity by measuring cell number to EC50 for human DYRK1A transfected in HEK293T cells co-transfected with Renilla plasmid, pGL3-NFAT and NFATc1 assessed as derepression of NFAT-dependent luciferase activity measured after 48 hrs by luciferase assay; type: cell-based; method in brief: as §1
[4] = Cytotoxicity against mouse R7T1 cells assessed as reduction in cell viability measured after 48 hrs by Hoechst 33342 staining based analysis
Method in brief: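 Mouse R7T1 β-cells cultured in high-glucose DMEM with 10% FBS, doxycycline and pyruvate, plated at 25,000 cells/well. Treated in quadruplicate 6 h later (0.169–10,000 nM) for 48 h. Cells fixed in paraformaldehyde and stained with 4 μM Hoechst 33342; nuclei counted by high-content imaging.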

[5] = Selectivity index, ratio of CC50 for mouse R7T1 cells assessed as reduction in cell viability measured after 48 hrs by Hoechst 33342 staining based analysis to MEC for inhibition of DYRK1A in human pancreatic islets assessed as induction of pancreatic beta-cells replication measured after 48 hrs by Hoechst 33342 staining based analysis
[6] = Half life in mouse liver microsomes at 1 uM preincubated for 10 mins followed by NADPH addition and measured up to 40 mins by LC-MS/MS analysis; type: ADME, Microsome
Method in brief: (§3)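 Human or mouse liver microsomes, each run separately, in 100 mM KxPO4 pH 7.4 with 10 mM MgCl2 and 1 μM test compound. Pre-incubated 10 min at 37 °C, then started with 1 mM NADPH. Quenched in acetonitrile stop solution at 0, 10, 20 and 40 min, centrifuged, diluted and analysed by LC-MS/MS.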

[7] = Half life in human liver microsomes at 1 uM preincubated for 10 mins followed by NADPH addition and measured up to 40 mins by LC-MS/MS analysis; type: ADME, Microsome; method in brief: as §3
[8] = Apparent permeability in human Caco2 cells measured after 2 hrs by LC-MS/MS analysis; type: ADME, cell-based, Caco-2; settings: for Papp at 2 h: Caco-2
Method in brief: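 Caco-2 monolayers grown on polycarbonate filter inserts (5 × 10⁵ cells/well seeded) and differentiated 21 ± 4 days. Transport run in HBSS with 25 mM HEPES, pH 7.4, 37 °C; compound added donor side. Receiver sampled over 2 h, donor at 0 and 2 h; LC-MS/MS with internal standard. Papp = (dC_rec/dt)/(A × C0,donor) × 10^6.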

HEK-293T = assay: as §2; type: cell-based; settings: hek-293t; method in brief: as §1
[9] = target: T2, Tyrosine-protein kinase ABL1 (Homo sapiens, UniProt P00519); assay: Inhibition of wild-type human non-phosphorylated ABL1 (S229 to K512 residues) expressed in mammalian expression system assessed as residual activity at 100 nM by Kinomescan method relative to control
Method in brief: (§4)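 Kinase panel of 468 kinases, scored as residual activity at 100 nM or 500 nM test compound.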

[10] = target: T2, Tyrosine-protein kinase ABL1; assay: Inhibition of wild-type human phosphorylated ABL1 (S229 to K512 residues) expressed in mammalian expression system assessed as residual activity at 100 nM by Kinomescan method relative to control; method in brief: as §4
[11] = target: T1, Dual specificity tyrosine-phosphorylation-regulated kinase 1A; assay: Inhibition of wild-type human partial length DYRK1A (H129 to S509 residues) expressed in mammalian expression system assessed as residual activity at 100 nM by Kinomescan method relative to control; method in brief: as §4
[12] = target: T3, Aurora kinase A (Homo sapiens) (UniProt O14965); assay: Inhibition of wild-type human partial length AURKA (E122 to K401 residues) expressed in mammalian expression system assessed as residual activity at 100 nM by Kinomescan method relative to control; method in brief: as §4
T3 sequence (whole entry): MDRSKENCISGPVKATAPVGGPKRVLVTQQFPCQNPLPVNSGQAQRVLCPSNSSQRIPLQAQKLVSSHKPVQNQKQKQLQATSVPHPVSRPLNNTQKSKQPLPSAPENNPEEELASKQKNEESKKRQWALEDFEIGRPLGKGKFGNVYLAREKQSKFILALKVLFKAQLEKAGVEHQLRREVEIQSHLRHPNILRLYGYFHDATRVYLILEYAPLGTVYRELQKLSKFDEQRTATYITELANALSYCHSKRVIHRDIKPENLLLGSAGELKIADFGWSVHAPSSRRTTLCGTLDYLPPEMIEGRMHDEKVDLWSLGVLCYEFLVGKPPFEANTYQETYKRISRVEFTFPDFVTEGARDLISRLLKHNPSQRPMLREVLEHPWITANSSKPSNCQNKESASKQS

Aurora kinase B [13] = target: T4, Aurora kinase B (Homo sapiens, UniProt Q96GD4); assay: Inhibition of wild-type human partial length AURKB (D25 to A303 residues) expressed in mammalian expression system assessed as residual activity at 100 nM by Kinomescan method relative to control; method in brief: as §4
[14] = target: Dual specificity mitogen-activated protein kinase kinase 1 (Homo sapiens) (UniProt Q02750); assay: Inhibition of wild-type human full length MEK1 (M1 to V393 residues) expressed in mammalian expression system assessed as residual activity at 100 nM by Kinomescan method relative to control; method in brief: as §4
[15] = target: Dual specificity mitogen-activated protein kinase kinase 2 (Homo sapiens) (UniProt P36507); assay: Inhibition of wild-type human full length MEK2 (M1 to V400 residues) expressed in mammalian expression system assessed as residual activity at 100 nM by Kinomescan method relative to control; method in brief: as §4
[16] = target: T1, Dual specificity tyrosine-phosphorylation-regulated kinase 1A; assay: Binding affinity to wild-type human partial length DYRK1A (H129 to S509 residues) expressed in mammalian expression system by Kinomescan method
Method in brief: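 Kd measured in a KdELECT binding assay using an 11-point, 3-fold dilution series with three DMSO control points.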

AURKB (Aurora kinase B) [17] = target: T5, AURKB (Aurora kinase B) (Homo sapiens, UniProt Q96GD4); assay: Inhibition of AURKB in human HEK293T cells assessed as reduction in cell viability at 40 nM measured after 48 hrs relative to control; type: cell-based, HEK-293T
Method in brief: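 Cells were exposed to the Aurora inhibitor at 40 nM, alone or combined with a second DYRK1A inhibitor at 30, 90 or 270 nM, for 48 h. They were then fixed, stained and counted. Cell number is given as a percentage of untreated wells, with n = 4-16 and error bars as standard deviation.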

[18] = target: Maternal embryonic leucine zipper kinase (Homo sapiens, UniProt Q14680); assay: Binding affinity to wild-type human full length MELK (M1 to V651 residues) expressed in bacterial expression system by Kinomescan method
AURKB (Aurora kinase B) [19] = target: T5, AURKB (Aurora kinase B); assay: Inhibition of AURKB in human HEK293T cells assessed as reduction in cell viability at 10 uM measured after 48 hrs relative to control; type: cell-based, HEK-293T
Method in brief: (§5)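 HEK293T cells treated 48 h with the compound alone or combined with a second kinase inhibitor at the stated level, then fixed, stained and counted. Cell number expressed as a percentage of untreated wells; n = 4-16.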

Aurora kinase B [20] = target: T4, Aurora kinase B; assay: Inhibition of AURKB in human HEK293T cells assessed as reduction in cell viability at 10 uM measured after 48 hrs; type: cell-based; settings: hek-293t; method in brief: as §5
AURKB (Aurora kinase B) [21] = target: T5, AURKB (Aurora kinase B); assay: Inhibition of AURKB in human HEK293T cells assessed as reduction in cell viability at 3 uM measured after 48 hrs relative to control; type: cell-based, HEK-293T; method in brief: as §5

Maternal embryonic leucine zipper kinase, sequence (Q14680 whole entry, the tested form may be a part): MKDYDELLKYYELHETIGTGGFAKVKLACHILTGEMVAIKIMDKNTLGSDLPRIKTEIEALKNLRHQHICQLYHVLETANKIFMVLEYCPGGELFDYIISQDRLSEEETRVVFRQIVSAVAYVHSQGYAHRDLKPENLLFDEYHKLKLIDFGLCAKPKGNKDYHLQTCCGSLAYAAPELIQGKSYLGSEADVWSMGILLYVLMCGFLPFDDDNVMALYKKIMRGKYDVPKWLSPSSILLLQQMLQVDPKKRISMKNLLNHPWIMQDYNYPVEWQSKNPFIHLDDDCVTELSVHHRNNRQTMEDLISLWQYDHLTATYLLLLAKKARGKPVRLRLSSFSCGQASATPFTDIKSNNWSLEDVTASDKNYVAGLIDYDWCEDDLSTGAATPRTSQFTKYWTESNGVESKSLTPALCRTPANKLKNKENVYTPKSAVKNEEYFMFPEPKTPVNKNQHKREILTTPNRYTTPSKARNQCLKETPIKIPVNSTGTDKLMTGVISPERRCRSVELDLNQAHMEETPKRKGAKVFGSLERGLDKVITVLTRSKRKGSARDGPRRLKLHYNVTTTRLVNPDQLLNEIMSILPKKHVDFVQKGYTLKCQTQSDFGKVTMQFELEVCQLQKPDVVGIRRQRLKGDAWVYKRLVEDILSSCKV
T5 sequence (Q96GD4 whole entry): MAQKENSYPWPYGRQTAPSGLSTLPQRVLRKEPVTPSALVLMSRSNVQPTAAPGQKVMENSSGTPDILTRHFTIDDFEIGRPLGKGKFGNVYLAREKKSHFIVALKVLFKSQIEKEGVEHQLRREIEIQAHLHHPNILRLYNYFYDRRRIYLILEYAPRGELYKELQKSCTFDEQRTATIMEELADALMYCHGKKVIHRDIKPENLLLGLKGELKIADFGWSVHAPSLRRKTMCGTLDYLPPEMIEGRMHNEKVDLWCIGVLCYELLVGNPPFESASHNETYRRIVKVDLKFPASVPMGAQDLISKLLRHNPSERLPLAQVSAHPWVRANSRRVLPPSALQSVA
T2 sequence (P00519 whole entry, the tested form may be a part): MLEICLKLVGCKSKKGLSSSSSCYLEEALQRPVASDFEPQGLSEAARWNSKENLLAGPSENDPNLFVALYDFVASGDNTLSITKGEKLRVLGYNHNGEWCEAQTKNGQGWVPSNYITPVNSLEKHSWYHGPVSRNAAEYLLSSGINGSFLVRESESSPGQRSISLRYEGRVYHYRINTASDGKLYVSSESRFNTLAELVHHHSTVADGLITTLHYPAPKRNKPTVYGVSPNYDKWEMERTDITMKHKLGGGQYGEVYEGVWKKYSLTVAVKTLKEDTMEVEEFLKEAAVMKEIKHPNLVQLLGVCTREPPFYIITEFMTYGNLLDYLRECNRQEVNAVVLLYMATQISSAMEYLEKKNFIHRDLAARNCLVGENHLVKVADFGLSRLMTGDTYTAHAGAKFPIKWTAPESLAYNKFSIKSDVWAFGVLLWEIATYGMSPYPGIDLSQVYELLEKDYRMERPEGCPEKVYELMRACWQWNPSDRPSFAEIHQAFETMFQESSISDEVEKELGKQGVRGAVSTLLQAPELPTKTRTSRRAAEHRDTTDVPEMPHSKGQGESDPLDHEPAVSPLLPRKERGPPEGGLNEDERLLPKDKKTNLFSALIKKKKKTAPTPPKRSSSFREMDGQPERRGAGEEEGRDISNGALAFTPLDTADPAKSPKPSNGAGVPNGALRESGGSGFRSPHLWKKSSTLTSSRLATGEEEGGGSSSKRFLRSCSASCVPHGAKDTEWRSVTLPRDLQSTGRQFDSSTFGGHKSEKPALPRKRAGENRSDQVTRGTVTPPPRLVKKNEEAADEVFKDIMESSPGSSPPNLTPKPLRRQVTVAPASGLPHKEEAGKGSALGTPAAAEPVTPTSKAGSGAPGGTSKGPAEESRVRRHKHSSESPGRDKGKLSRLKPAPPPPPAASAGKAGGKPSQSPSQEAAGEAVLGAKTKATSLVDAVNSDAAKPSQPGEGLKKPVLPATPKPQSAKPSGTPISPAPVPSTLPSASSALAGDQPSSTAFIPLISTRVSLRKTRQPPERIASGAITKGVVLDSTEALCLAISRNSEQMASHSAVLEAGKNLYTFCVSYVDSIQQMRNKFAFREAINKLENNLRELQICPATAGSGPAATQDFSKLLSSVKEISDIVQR
T4 sequence (Q96GD4 whole entry, the tested form may be a part): as the sequence (Q96GD4 whole entry) above
Dual specificity mitogen-activated protein kinase kinase 1 (Homo sapiens), sequence (Q02750 whole entry, the tested form may be a part): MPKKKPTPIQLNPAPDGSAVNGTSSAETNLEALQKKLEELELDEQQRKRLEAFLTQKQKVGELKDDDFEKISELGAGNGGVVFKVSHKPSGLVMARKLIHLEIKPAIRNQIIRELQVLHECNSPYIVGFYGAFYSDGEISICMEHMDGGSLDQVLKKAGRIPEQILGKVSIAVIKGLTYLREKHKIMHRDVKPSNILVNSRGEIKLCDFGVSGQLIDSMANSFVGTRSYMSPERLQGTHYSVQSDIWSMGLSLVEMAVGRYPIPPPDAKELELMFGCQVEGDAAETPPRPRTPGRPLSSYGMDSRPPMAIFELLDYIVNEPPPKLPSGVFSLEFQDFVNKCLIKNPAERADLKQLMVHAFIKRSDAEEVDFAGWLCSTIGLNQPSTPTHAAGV
Dual specificity mitogen-activated protein kinase kinase 2 (Homo sapiens), sequence (P36507 whole entry, the tested form may be a part): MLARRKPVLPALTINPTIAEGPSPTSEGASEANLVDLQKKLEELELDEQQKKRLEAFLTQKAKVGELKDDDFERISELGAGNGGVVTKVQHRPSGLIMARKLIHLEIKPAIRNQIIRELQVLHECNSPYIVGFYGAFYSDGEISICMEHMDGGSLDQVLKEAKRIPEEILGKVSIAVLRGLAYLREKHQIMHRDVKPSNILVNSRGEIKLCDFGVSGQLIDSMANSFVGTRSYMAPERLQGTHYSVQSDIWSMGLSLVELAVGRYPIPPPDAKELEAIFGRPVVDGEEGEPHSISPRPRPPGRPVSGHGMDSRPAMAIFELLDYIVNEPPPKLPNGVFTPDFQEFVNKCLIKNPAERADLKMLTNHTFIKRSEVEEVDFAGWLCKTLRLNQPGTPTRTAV

| SMILES | MEC [1] | EC50 [2] | Ratio CC50/EC50 (Homo sapiens) | CC50 [4] | Selectivity Index [5] | t1/2 [6] | t1/2 [7] | CC50 (HEK-293T) | Kd [16] | other results |
| --- | --- | --- | --- | --- | --- | --- | --- | --- | --- | --- |
| CCOC(=O)c1cnc2ccc(-c3cc(Cl)c(O)c(Cl)c3)nc2c1N[C@H]1CC[C@H](CC(N)=O)CC1 | 63 nM | 43 nM | 44 | 1390 nM | 22 | > 2.65 h | 0.467 h |  |  | CC50 [3]: 1890 nM; Papp at 2 h [8]: 0.01 ×10⁻⁶ cm/s |
| CC(=O)c1cnc2ccc(-c3cc(Cl)c(O)c(Cl)c3)nc2c1N[C@H]1CC[C@H](CN(C)C)CC1 | 5 nM | 5 nM |  | 20 nM |  |  |  | 64 nM | 0.12 nM | Activity [9]: 0%; Activity [10]: 0%; Activity [11]: 0%; Activity [12]: 6.6%; Activity (Aurora kinase B [13]): 0.65%; Activity [14]: 1.7%; Activity [15]: 1.7% |
| O=C(O)c1ccc(Nc2ncc3c(n2)-c2ccc(Cl)cc2C(c2c(F)cccc2F)=NC3)cc1 [MLN-8054] |  |  |  |  |  |  |  |  |  | inhibition at 48 h, 0.04 µM (AURKB (Aurora kinase B) [17]): 22% |
| CCOC(=O)c1cnc2ccc(-c3cc(Cl)c(O)c(Cl)c3)nc2c1N[C@H]1CC[C@H](CN)CC1 |  | 8 nM | 20 |  |  |  |  | 165 nM | 0.22 nM | Kd [18]: 9 nM |
| CCOC(=O)c1cnc2ccc(-c3ccnc(N)c3)nc2c1N[C@H]1CC[C@H](CN2CCOCC2)CC1 | 3.3 nM | 37 nM | 79 | 856 nM | 259 | 0.25 h | 0.617 h |  |  | CC50 [3]: 2960 nM; Papp at 2 h [8]: 2.7 ×10⁻⁶ cm/s |
| O=C(NC[C@H](O)CO)c1ccncc1Nc1ccc(I)cc1F [PIMASERTIB] |  |  |  |  |  |  |  |  |  | inhibition at 48 h, 10 µM (AURKB (Aurora kinase B) [19]): 10% |
| Cn1c(=O)c(F)c(Nc2ccc(I)cc2F)c2c(=O)n(C[C@@H](O)CO)cnc21 [TAK-733] |  |  |  |  |  |  |  |  |  | inhibition (INH) (Aurora kinase B [20]): Not Active |
| CCCCNC(=O)c1cnc2ccc(-c3cc(Cl)c(O)c(Cl)c3)nc2c1N[C@H]1CC[C@H](C(=O)N2CCOCC2)CC1 | 63 nM | 56 nM | 38 | 2440 nM | 39 | > 2.65 h | 1.58 h |  |  | CC50 [3]: 2120 nM; Papp ([8]; caco-2, 2 h): 9.1 ×10⁻⁶ cm/s |
| CCOC(=O)c1cnc2ccc(-c3cc(Cl)c(O)c(Cl)c3)nc2c1N[C@H]1CC[C@H](CN(C)C)CC1 |  | 7 nM | 26 |  |  |  |  | 186 nM | 0.16 nM | Kd [18]: 11 nM |
| CCOC(=O)c1cnc2ccc(-c3cc(Cl)c(O)c(Cl)c3)nc2c1N[C@H]1CC[C@H](C(=O)N(C)C)CC1 | 31 nM | 50 nM | 119 | 2810 nM | 91 | > 2.65 h | > 2.65 h | 5900 nM | 0.6 nM | Kd [18]: 13 nM; Papp at 2 h [8]: 0.12 ×10⁻⁶ cm/s |
| CCCCNC(=O)c1cnc2ccc(-c3cc(Cl)c(O)c(Cl)c3)nc2c1N[C@H]1CC[C@H](CN(C)C)CC1 |  | 3 nM | 17 |  |  |  |  | 51 nM | 0.075 nM | Kd [18]: 12 nM |
| O=C(O)[C@]1(Cc2cccc(Nc3nccs3)n2)CC[C@@H](Oc2cccc(Cl)c2F)CC1 [MK-5108] |  |  |  |  |  |  |  |  |  | inhibition at 48 h, 3 µM (AURKB (Aurora kinase B) [21]): 24% |
| CCOC(=O)c1cnc2ccc(-c3cc(Cl)c(O)c(Cl)c3)nc2c1NC1CCN(C)CC1 | 3.3 nM | 6 nM | 170 | 387 nM | 117 | 2.15 h | > 2.65 h | 1020 nM |  | Papp at 2 h [8]: 4.6 ×10⁻⁶ cm/s |
| CCN(CCO)CCCOc1ccc2c(Nc3cc(CC(=O)Nc4cccc(F)c4)[nH]n3)ncnc2c1 [DEFOSBARASERTIB] |  |  |  |  |  |  |  |  |  | inhibition at 48 h, 0.04 µM (AURKB (Aurora kinase B) [17]): 41% |
